Measurements reported in ChEMBL document CHEMBL2331355, “Synthesis, structure activity relationship and mode of action of 3-substitutedphenyl-1-(2,2,8,8-tetramethyl-3,4,9,10-tetrahydro-2H,8H-pyrano[2,3-f]chromen-6-yl)-propenones as novel anticancer agents in human leukaemia HL-60 cells” (Eur J Med Chem, 2013).

What was measured:
Format in all cases: functional
Caco-2 = assay: Growth inhibition of human Caco2 cells at 50 uM after 48 hrs by MTT assay; settings: Caco-2, 48 h, read-out: GI
Procedure, shortened: (§1)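 Single-concentration MTT screen at 50 µM over 48 h in 96-well plates. Compounds giving >50% inhibition were rescreened at 30 µM. OD read at 570 nm, reference 620 nm. Result expressed as % growth inhibition versus untreated control. Mitomycin C, adriamycin or 5-fluorouracil used as positive controls. Mean ± SD of three independent experiments.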

MDA-MB-435 = assay: Growth inhibition of human MDA-MB-435 cells at 50 uM after 48 hrs by MTT assay; settings: MDA-MB-435, 48 h, read-out: GI; procedure, shortened: as §1
MCF7 = assay: Growth inhibition of human MCF7 cells at 50 uM after 48 hrs by MTT assay; settings: MCF7, 48 h, read-out: GI; procedure, shortened: as §1
ASPC1 = assay: Growth inhibition of human AsPC1 cells at 50 uM after 48 hrs by MTT assay; settings: ASPC1, 48 h, read-out: GI; procedure, shortened: as §1
MIA PaCa-2 = assay: Growth inhibition of human MIAPaCa2 cells at 50 uM after 48 hrs by MTT assay; settings: MIA PaCa-2, 48 h, read-out: GI; procedure, shortened: as §1
HL-60 = assay: Growth inhibition of human HL60 cells at 50 uM after 48 hrs by MTT assay; settings: HL-60, 48 h, read-out: GI; procedure, shortened: as §1
PC-3 = assay: Growth inhibition of human PC3 cells at 50 uM after 48 hrs by MTT assay; settings: PC-3, 48 h, read-out: GI; procedure, shortened: as §1

Compound | inhibition of growth at 50 µM (Caco-2) | inhibition of growth at 50 µM (MDA-MB-435) | inhibition of growth at 50 µM (MCF7) | inhibition of growth at 50 µM (ASPC1) | inhibition of growth at 50 µM (MIA PaCa-2) | inhibition of growth at 50 µM (HL-60) | inhibition of growth at 50 µM (PC-3)
CC1(C)CCc2cc(C(=O)/C=C/c3ccccc3Cl)c3c(c2O1)CCC(C)(C)O3 | 11% | 33% | 9% | 15% | 31% | 41% | 52%
COc1cc(OC)c(/C=C/C(=O)c2cc3c(c4c2OC(C)(C)CC4)OC(C)(C)CC3)c(OC)c1 | 17% | 32% | 26% | 5% | 27% | 77% | 62%
CC1(C)CCc2cc(C(=O)/C=C/c3cccc(Cl)c3)c3c(c2O1)CCC(C)(C)O3 | 31% | 54% | 16% | 24% | 24% | 60% | 59%
CC1(C)CCc2cc(C(=O)/C=C/c3ccc(F)cc3)c3c(c2O1)CCC(C)(C)O3 | 12% | 52% | 17% | 28% | 38% | 38% | 59%
COc1ccc(/C=C/C(=O)c2cc3c(c4c2OC(C)(C)CC4)OC(C)(C)CC3)cc1 | 16% | 53% | 7% | 12% | 30% | 5% | 63%
CC1(C)CCc2cc(C(=O)/C=C/c3ccccc3)c3c(c2O1)CCC(C)(C)O3 | 34% | 47% | 14% | 17% | 24% | 32% | 51%
